Measured values: ChEMBL document CHEMBL1641550, “Efficient synthesis and biological evaluation of epiceanothic acid and related compounds” (Bioorg Med Chem Lett, 2011)
Where a name gives a salt, the structure may show the parent alone.

Assays:
A549 = assay: Cytotoxicity against human A549 cells after 48 hrs by MTT assay; format: functional, cell-based; conditions: A549, 48 h
Procedure, shortened: (§1)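 Cells seeded and allowed to adhere at 37 °C in a CO2 incubator, then exposed for 48 h to 0.0001, 0.0005, 0.001, 0.005, 0.01, 0.05 or 0.1 mmol·L−1 compound. MTT (5%) added for a further 4 h, absorbance read at 570 nm.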

[1] = target: T1, Glycogen phosphorylase, muscle form (Oryctolagus cuniculus, UniProt P00489); assay: Inhibition of rabbit muscle glycogen phosphorylase a
T1 sequence (P00489 whole entry): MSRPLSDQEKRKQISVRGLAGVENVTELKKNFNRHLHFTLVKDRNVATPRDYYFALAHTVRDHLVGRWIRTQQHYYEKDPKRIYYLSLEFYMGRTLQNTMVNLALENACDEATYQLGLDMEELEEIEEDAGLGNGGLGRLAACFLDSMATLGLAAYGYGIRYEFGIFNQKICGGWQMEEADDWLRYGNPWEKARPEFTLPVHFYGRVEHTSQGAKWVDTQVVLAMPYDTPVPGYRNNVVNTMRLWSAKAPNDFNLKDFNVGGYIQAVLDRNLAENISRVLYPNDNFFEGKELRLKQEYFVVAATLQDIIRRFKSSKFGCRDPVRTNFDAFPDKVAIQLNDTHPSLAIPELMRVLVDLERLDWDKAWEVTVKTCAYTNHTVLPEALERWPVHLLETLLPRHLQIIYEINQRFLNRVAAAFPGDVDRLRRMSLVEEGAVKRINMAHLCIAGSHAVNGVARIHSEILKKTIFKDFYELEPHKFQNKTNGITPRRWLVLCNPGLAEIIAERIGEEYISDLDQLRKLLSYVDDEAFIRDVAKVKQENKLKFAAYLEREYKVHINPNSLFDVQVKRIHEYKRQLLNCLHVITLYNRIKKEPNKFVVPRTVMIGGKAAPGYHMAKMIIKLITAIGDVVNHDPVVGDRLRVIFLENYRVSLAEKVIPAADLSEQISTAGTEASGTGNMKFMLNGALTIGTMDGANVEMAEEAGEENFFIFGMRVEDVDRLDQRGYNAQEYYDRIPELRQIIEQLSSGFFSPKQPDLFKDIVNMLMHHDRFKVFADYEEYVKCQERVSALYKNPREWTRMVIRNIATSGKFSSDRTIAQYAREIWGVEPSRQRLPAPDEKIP

MT4 = assay: Cytotoxicity against human MT4 lymphocytes after 48 hrs by MTT assay; format: cell-based
MCF7 = assay: Cytotoxicity against human MCF7 cells after 48 hrs by MTT assay; format: functional, cell-based; conditions: MCF7, 48 h; procedure, shortened: as §1
HeLa = assay: Cytotoxicity against human HeLa cells after 48 hrs by MTT assay; format: functional, cell-based; procedure, shortened: as §1
[2] = system: Human immunodeficiency virus 1; assay: Antiviral activity against Human immunodeficiency virus 1 NL4-3 infected in MT4 lymphocytes assessed as p24 antigen level by ELISA; format: functional, organism-based
Procedure, shortened: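 HIV-1 NL4-3 variants at MOI 0.01 infect MT-4 cells in a replication screening assay run in 96-well format.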

BGC-823 = assay: Cytotoxicity against human BGC823 cells after 48 hrs by MTT assay; format: functional, cell-based; procedure, shortened: as §1
PC-3 = assay: Cytotoxicity against human PC3 cells after 48 hrs by MTT assay; format: functional, cell-based; procedure, shortened: as §1
[3] = Therapeutic index, ratio of IC50 for human lymphocytes to EC50 for Human immunodeficiency virus 1 NL4-3; conditions: read-out: TI
[4] = Homo sapiens, HeLa, 48 h, read-out: IC50
[5] = Homo sapiens, BGC-823, 48 h, read-out: IC50
[6] = Homo sapiens, PC-3, 48 h, read-out: IC50
[7] = Homo sapiens, MT4, 48 h, read-out: IC50
[8] = Human immunodeficiency virus 1, NL4-3, read-out: EC50

Compound | IC50 (A549) [µM] | IC50 ([1]; read-out: IC50) [µM] | IC50 (MT4; mt4) | IC50 (MCF7) [µM] | IC50 (HeLa; [4]) [µM] | EC50 [2] | IC50 (BGC-823; [5]) [µM] | IC50 (PC-3; [6]) [µM] | IC50 (HeLa; hela) | IC50 (PC-3; pc-3) | selectivity ratio [3] | IC50 (MT4; [7]) [µM] | EC50 [2, 8] [µM] | IC50 (BGC-823; bgc-823) | IC50 [1]
C=C(C)[C@@H]1CC[C@]2(C=O)CC[C@]3(C)[C@H](CC[C@@H]4[C@@]5(C)[C@H](C(=O)OC)[C@H](OC(C)=O)C(C)(C)[C@@H]5CC[C@]43C)[C@@H]12 | 194 | 53.8 | Not Active | 32.5 | 105 | Not Active | 12.7 | 8.51 |  |  |  |  |  |  | 
C=C(C)[C@@H]1CC[C@]2(COC(c3ccccc3)(c3ccccc3)c3ccccc3)CC[C@]3(C)[C@H](CC[C@@H]4[C@@]5(C)[C@H](C(=O)OC)[C@H](O)C(C)(C)[C@@H]5CC[C@]43C)[C@@H]12 | 770 | 20.1 |  | 398 |  |  |  |  | Not Active | Not Active |  |  |  |  | 
C=C(C)[C@@H]1CC[C@]2(C(=O)O)CC[C@]3(C)[C@H](CC[C@@H]4[C@@]5(C)[C@H](C(=O)O)[C@H](O)C(C)(C)[C@@H]5CC[C@]43C)[C@@H]12 [EPICEANOTHIC ACID] | 16.8 | 194 |  | 87.2 |  |  | 2.41 | 19.7 |  |  | 2.49 | 38.9 | 15.6 |  | 
C=C(C)[C@@H]1CC[C@]2(COC(c3ccccc3)(c3ccccc3)c3ccccc3)CC[C@]3(C)[C@H](CC[C@@H]4[C@@]5(C)[C@H](C(=O)OC)[C@H](OC(C)=O)C(C)(C)[C@@H]5CC[C@]43C)[C@@H]12 | 892 | 15.2 | Not Active | 565 |  | Not Active |  |  | Not Active | Not Active |  |  |  | Not Active | 
COc1cccc2c1C(=O)c1c(O)c3c(c(O)c1C2=O)C[C@@](O)(C(=O)CO)C[C@@H]3O[C@H]1C[C@H](N)[C@H](O)[C@H](C)O1 [DOXORUBICIN HYDROCHLORIDE] | 0.54 |  |  | 1.65 |  |  |  | 0.68 |  |  |  |  |  |  | 
C=C(C)[C@@H]1CC[C@]2(C(=O)O)CC[C@]3(C)[C@H](CC[C@@H]4[C@@]5(C)[C@H](C(=O)OC)[C@H](OC(C)=O)C(C)(C)[C@@H]5CC[C@]43C)[C@@H]12 | 0.89 | 46.4 | Not Active | 0.33 | 56.7 | Not Active | 7.64 | 10.8 |  |  |  |  |  |  | 
C=C(C)[C@@H]1CC[C@]2(CO)CC[C@]3(C)[C@H](CC[C@@H]4[C@@]5(C)CC[C@H](O)C(C)(C)[C@@H]5CC[C@]43C)[C@@H]12 [BETULIN] |  | 41.5 | Not Active |  |  | Not Active |  |  |  |  |  |  |  |  | 
C=C(C)[C@@H]1CC[C@]2(CO)CC[C@]3(C)[C@H](CC[C@@H]4[C@@]5(C)[C@H](C(=O)OC)[C@H](OC(C)=O)C(C)(C)[C@@H]5CC[C@]43C)[C@@H]12 | 62.9 |  | Not Active | 604 |  | Not Active | 25.9 | 66.3 |  |  |  |  |  |  | Not Active
C=C(C)[C@@H]1CC[C@]2(COC(c3ccccc3)(c3ccccc3)c3ccccc3)CC[C@]3(C)[C@H](CC[C@@H]4[C@@](C)(CC(=O)O)[C@H](C(C)(C)C(=O)O)CC[C@]43C)[C@@H]12 | 136 | 0.21 |  | 560 |  |  |  | 6.75 | Not Active |  |  |  |  | Not Active | 
C=C(C)[C@@H]1CC[C@]2(C(=O)O)CC[C@]3(C)[C@H](CC[C@@H]4[C@@]5(C)CC[C@H](OC(=O)CC(C)(C)C(=O)O)C(C)(C)[C@@H]5CC[C@]43C)[C@@H]12 [BEVIRIMAT] |  |  |  |  |  |  |  |  |  |  | 185 | 15.2 | 0.082 |  | 
C=C(C)[C@@H]1CC[C@]2(COC(c3ccccc3)(c3ccccc3)c3ccccc3)CC[C@]3(C)[C@H](CC[C@@H]4[C@@](C)(CC(=O)OC)[C@H](C(C)(C)C(=O)OC)CC[C@]43C)[C@@H]12 | 996 | 2.87 |  | 374 | 17.1 |  | 9.54 | 5.32 |  |  |  |  |  |  | 
